ChEMBL document CHEMBL1148612, “Rapid synthesis of triazole-modified resveratrol analogues via click chemistry” (J Med Chem, 2006)

Key:
MDA-MB-231 [1] = assay: Cytotoxicity against breast cancer MDA-MB-231 cell line by MTT assay; type: functional, cell-based; conditions: Homo sapiens
Outline: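 MDA-MB-231 cells were screened by MTT in an automated format across decreasing compound concentrations. Viability was expressed as % of untreated control, with 70% of control as the arbitrary cutoff for reduced viability at 10 µM. IC50 values are approximate and were assigned to concentration ranges.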

FG2 = assay: Cytotoxicity against human pancreatic carcinoma FG2 cell line by MTT assay at 100 uM; type: functional
Outline: (§1)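 Cells were exposed to compound at 100 µM for 48 h. Values are % viability relative to untreated control cells, given as mean ± SEM of four determinations.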

MDA-MB-231 [2] = assay: Cytotoxicity against breast cancer MDA-MB-231 cell line by MTT assay at 100 uM; type: functional, Homo sapiens; outline: as §1
SH-SY5Y = assay: Cytotoxicity against neuroblastoma SHSY5Y cell line by MTT assay at 100 uM; type: functional, Homo sapiens; outline: as §1
RBL-2H3 = assay: Cytotoxicity against basophilic leukemia RBL 2H3 cell line by MTT assay at 100 uM; type: functional, Rattus norvegicus; outline: as §1

Structure (SMILES) | IC50 (MDA-MB-231 [1]) [µM] | also measured
COc1cc(OC)cc(-n2cc(-c3ccc(O)c(OC)c3)nn2)c1 | 10 | 
COc1cc(-n2cc(-c3ccc(N)cc3)nn2)cc(OC)c1OC | > 10 | 
COc1ccc(-n2cc(-c3ccc(O)c(OC)c3)nn2)cc1 | > 10 | 
Nc1ccc(-c2cn(-c3c(O)c(F)cc(F)c3F)nn2)cc1 | > 10 | 
COc1ccc(-c2cn(-c3cc(OC)c(OC)c(OC)c3)nn2)cc1 | > 10 | 
Oc1cc(O)cc(-c2cn(-c3ccc(Oc4ccccc4)cc3)nn2)c1 | > 10 | 
Oc1ccc(-n2cc(-c3cc(O)cc(O)c3)nn2)cc1 |  | Activity (FG2): 91.9%; Activity (MDA-MB-231 [2]): 95.5%; Activity (SH-SY5Y): 86.6%; Activity (RBL-2H3): 114%
COc1ccc(-c2cn(-c3ccc(OC(F)(F)F)cc3)nn2)cc1 | 1 | 
COc1cc(-c2cn(-c3ccc(Oc4ccccc4)cc3)nn2)cc(OC)c1OC | 10 | 
COc1ccc(-c2cn(-c3ccc(OC)c(OC)c3)nn2)cc1 | > 10 | 
COc1ccc(-c2cn(-c3ccc(OC(F)(F)F)cc3)nn2)cc1OC | > 1 | 
COc1ccc(-c2cn(-c3ccc(OC)c(OC)c3)nn2)cc1O | > 0.1 | 
COc1ccc(-c2cn(-c3cc(O)cc(O)c3)nn2)cc1 |  | Activity (FG2): 83.7%; Activity (MDA-MB-231 [2]): 72.2%; Activity (SH-SY5Y): 62.2%; Activity (RBL-2H3): 99.6%
COc1ccc(-n2cc(-c3cc(OC)c(OC)c(OC)c3)nn2)cc1 | > 10 | 
COc1cc(-c2cn(-c3cc(OC)c(OC)c(OC)c3)nn2)ccc1O | > 10 | 
Nc1ccc(-c2cn(-c3ccc4c(c3)OCO4)nn2)cc1 | > 10 | 
COc1ccc(-n2cc(-c3cc(O)cc(O)c3)nn2)cc1O | > 10 | 
COc1ccc(-c2cn(-c3ccc(Oc4ccccc4)cc3)nn2)cc1 | > 0.1 | 
COc1cc(-c2cn(-c3ccc4c(c3)OCO4)nn2)ccc1O | > 10 | 

Structure (SMILES) | IC50 (MDA-MB-231 [1]) [µM] | also measured
COc1cc(OC)cc(-c2cn(-c3c(O)c(F)cc(F)c3F)nn2)c1 | > 10 | 
Oc1cc(O)cc(-c2cn(-c3ccc4c(c3)OCO4)nn2)c1 | > 1 | 
COc1ccc(-c2cn(-c3ccc(OC)cc3)nn2)cc1 | > 0.1 | 
COc1cc(OC)cc(-n2cc(-c3ccc(OC)c(OC)c3)nn2)c1 | > 1 | 
COc1ccc(-n2cc(-c3ccc(N)cc3)nn2)cc1OC | > 10 | 
COc1ccc(-c2cn(-c3cc(OC)cc(OC)c3)nn2)cc1 |  | Activity (FG2): 100.8%; Activity (MDA-MB-231 [2]): 99.3%; Activity (SH-SY5Y): 85.9%; Activity (RBL-2H3): 113%
COc1cc(OC)cc(-n2cc(-c3cc(OC)c(OC)c(OC)c3)nn2)c1 | > 1 | 
COc1cc(OC)cc(-c2cn(-c3ccc(OC(F)(F)F)cc3)nn2)c1 | > 1 | 
COc1cc(-c2cn(-c3cc(OC)c(OC)c(OC)c3)nn2)cc(OC)c1OC | > 10 | 
Oc1cc(O)cc(-c2cn(-c3ccc(OC(F)(F)F)cc3)nn2)c1 | > 10 | 
COc1cc(-c2cn(-c3c(O)c(F)cc(F)c3F)nn2)ccc1O | 10 | 
COc1ccc(-c2cn(-c3ccc(Oc4ccccc4)cc3)nn2)cc1O | > 10 | 
COc1ccc(-c2cn(-c3ccc4c(c3)OCO4)nn2)cc1 | 1 | 
Oc1ccc(-c2cn(-c3cc(O)cc(O)c3)nn2)cc1 |  | Activity (FG2): 93.7%; Activity (MDA-MB-231 [2]): 97%; Activity (SH-SY5Y): 93.4%; Activity (RBL-2H3): 110%
COc1ccc(-n2cc(-c3cc(O)cc(O)c3)nn2)c(OC)c1 | 10 | 
COc1ccc(-n2cc(-c3ccc(O)c(OC)c3)nn2)cc1O | > 10 | 
COc1ccc(-c2cn(-c3ccc(OC)cc3OC)nn2)cc1 | > 10 | 
COc1ccc(-c2cn(-c3ccc(OC(F)(F)F)cc3)nn2)cc1O | > 10 | 
COc1cc(OC)cc(-n2cc(-c3cc(O)cc(O)c3)nn2)c1 | > 10 | 
